# Screens: PubChem, several laboratories
# GPR7 antag – antagonists of human GPR7 (neuropeptides B/W receptor 1); hit rate 1.1% among 290,000; inhibition, % at 4.4 µM; GPR7-expressing cells, fluorescence antagonist assay; in the data active = inhibition above about 16%, passing the limit was not always enough;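 also: cells stimulated with the agonist NPW; 0% = agonist with vehicle and 100% = vehicle without agonist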
# TAAR1 ag – agonists of human TAAR1; Q96RJ0; CHO RD-HGA16 TAAR1, Fluo-8 calcium fluorescence; vehicle wells 0%, saturating PEA agonist 100%; activation, % at 3 µM; hit rate 0.99% among 360,000;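 active = activation above the mean activation of all test compounds in the run plus 3 SD, cut at about 38% in these data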
#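 Assay system – CHO-derived RD-HGA16 cells with stable Gα16 and human TAAR1 · Compound dosing – one-point dosing at 3 µM (nominal) · Incubation – 17-24 h seeding, 75 min 37 °C dye, 30 min RT · Measured by – kinetic Fluo-8 calcium fluorescence · Control set – DMSO vehicle as 0%, PEA at EC100 as 100% · Repeats – single well for each compound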
# TRPML3 agonist – human mucolipin-3 channel agonism; AID 1448; HEK293 TRPML3-YFP, Fluo-8 calcium fluorescence; 100% = the carbachol control signal; activation, % at 3 µM; hit rate 0.29% among 220,000;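 active = activation above its plate's cutoff, the mean activation of the plate's test wells plus 3 SD, cut at about 12% in these data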;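 also: 0% = DMSO only wells and 100% = carbachol wells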
#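 Test system: HEK293 cells stably carrying human TRPML3-YFP; Doses: single dose, 3 µM final nominal compound, 0.3% DMSO final; Schedule: dye loading 1 h 37 °C then 30 min ambient, 125 s read; Technique: Fluo-8 calcium fluorescence; Benchmarks: high control carbachol 87 µM, low control DMSO.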
# LANA-H2B inh – blocks KSHV LANA binding to histone H2A/H2B. Q9QR71. cell-free LANA-H2A/H2B peptide, fluorescence polarization. inhibition, % (no concentration beside the values). hit rate 0.6% among 320,000. AID 2629; in the data active = inhibition mostly above about 10%, no sharp cut-off; inactive = mostly below about 6.7%
# Target sequence (Q9QR71 whole entry, looked up): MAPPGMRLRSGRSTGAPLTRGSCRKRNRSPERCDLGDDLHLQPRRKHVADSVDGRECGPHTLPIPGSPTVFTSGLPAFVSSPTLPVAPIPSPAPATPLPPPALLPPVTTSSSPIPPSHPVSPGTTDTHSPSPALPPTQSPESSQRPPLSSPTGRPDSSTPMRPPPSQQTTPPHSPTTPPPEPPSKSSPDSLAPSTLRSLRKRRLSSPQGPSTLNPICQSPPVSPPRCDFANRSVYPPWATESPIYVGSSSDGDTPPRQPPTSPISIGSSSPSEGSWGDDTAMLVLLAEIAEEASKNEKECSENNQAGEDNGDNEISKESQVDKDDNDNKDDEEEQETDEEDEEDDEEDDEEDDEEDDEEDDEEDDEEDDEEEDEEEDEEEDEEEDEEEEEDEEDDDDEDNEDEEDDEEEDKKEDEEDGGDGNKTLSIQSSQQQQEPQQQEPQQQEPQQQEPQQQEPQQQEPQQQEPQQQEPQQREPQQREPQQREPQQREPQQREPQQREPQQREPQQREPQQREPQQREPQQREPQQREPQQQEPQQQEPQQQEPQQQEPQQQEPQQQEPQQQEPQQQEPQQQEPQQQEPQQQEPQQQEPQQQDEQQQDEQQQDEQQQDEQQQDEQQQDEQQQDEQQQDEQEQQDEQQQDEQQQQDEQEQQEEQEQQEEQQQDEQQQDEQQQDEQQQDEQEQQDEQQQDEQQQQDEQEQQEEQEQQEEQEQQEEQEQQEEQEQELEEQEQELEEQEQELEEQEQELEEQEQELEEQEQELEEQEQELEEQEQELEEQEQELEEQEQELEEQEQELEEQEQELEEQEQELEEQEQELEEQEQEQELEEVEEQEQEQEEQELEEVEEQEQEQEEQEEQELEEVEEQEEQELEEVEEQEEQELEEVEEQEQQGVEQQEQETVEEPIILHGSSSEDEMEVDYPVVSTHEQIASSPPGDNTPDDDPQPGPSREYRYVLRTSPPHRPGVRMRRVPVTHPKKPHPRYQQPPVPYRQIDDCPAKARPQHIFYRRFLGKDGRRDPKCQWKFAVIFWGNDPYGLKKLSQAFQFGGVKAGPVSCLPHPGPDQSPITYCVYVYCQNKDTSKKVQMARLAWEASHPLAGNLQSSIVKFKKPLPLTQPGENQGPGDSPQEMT
# TAAR1 antag – antagonists of human TAAR1; CHO RD-HGA16 TAAR1, Fluo-8 calcium fluorescence, antagonist; hit rate 1.5% among 360,000; Q96RJ0; AID 624466; inhibition, % at 3 µM;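 active = inhibition above a per-plate cutoff, the mean inhibition of test compounds on that plate plus 3 SD, cut at about 49% in these data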;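 also: 0% = DMSO plus EC80 beta-PEA response and 100% = DMSO alone without agonist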
#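 Material: RD-HGA16 CHO cells with stable hTAAR1 and Gα16; Dosing: single nominal final test compound concentration of 3 µM; Schedule: seeding 17-24 h prior, 75-min 37 °C, 30-min RT dye loading; Detection: kinetic Fluo-8 calcium fluorescence measurement; Measure: % inhibition from peak post-agonist over basal fluorescence ratio; Benchmarks: vehicle and agonist controls.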
# zfTRPN1 agonist – activates the zebrafish TRPN1 channel | HEK293 zebrafish TRPN1-YFP, Fluo-8 calcium fluorescence; 100% = response to 87 µM carbachol | AID 1424 | hit rate 0.18% among 220,000 | activation, % at 3 µM;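 active = activation above its plate's cutoff, the mean activation of test wells on that plate plus 3 SD, cut at about 19% in these data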;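 also: 0% = DMSO alone and 100% = 87 µM carbachol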
#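 Assay system: Zebrafish TRPN1-YFP in HEK293 cells | Incubation: Dye loading 1 h at 37 °C, then 30 min room temperature | Measured by: Kinetic Fluo-8 fluorescence, ex 470-495, em 515-575 nm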
# Numbers without * were called inactive; nt = not tested or not shown; + = active, no number. Compounds with a hit are over-represented: about 3.4% of the library has one in this group of screens.
SMILES,GPR7 antag,TAAR1 ag,TRPML3 agonist,LANA-H2B inh,TAAR1 antag,zfTRPN1 agonist
CC(=O)C1=C(O)C(=O)N(c2ccc(C(=O)O)cc2)C1c1ccc([N+](=O)[O-])cc1 (stereo not given),-10,2,nt,13*,-6,nt
COC(=O)C1=C(C)N(C)C(=NCc2ccc3c(c2)OCO3)NC1c1ccc(F)cc1 (stereo not given),nt,7,nt,nt,-17,nt
Cc1[nH]c2c(ccc3cccnc32)c1C,4,-1,-1,-4,-33,0
CCc1ccc(N(C2C=CS(=O)(=O)C2)S(=O)(=O)c2ccccc2)cc1 (stereo not given),7,0,0,-7,1,-2
COC(=O)C1=C(C)N(Cc2ccccc2C(F)(F)F)C(=NCc2ccccc2C(F)(F)F)NC1c1cccc(C(F)(F)F)c1 (stereo not given),nt,1,nt,nt,-11,nt
CCO[C@@H]1OC(C(=O)NCc2ccccc2)=C[C@H](c2csc3ccccc23)[C@H]1CCCO,11,25,6,3,54*,16
COc1ccc(NC(=O)CSc2nnc3n2CCCCC3)cc1S(=O)(=O)N(C)C,nt,2,nt,nt,-5,nt
CCN(CCNCC(O)COCc1ccc(Cl)cc1)c1cccc(C)c1 (stereo not given),8,40*,2,-5,19,3
Cc1oc2c(C)c3oc(=O)c(CCC(=O)N4C[C@H]5C[C@@H](C4)c4cccc(=O)n4C5)c(C)c3cc2c1C,-7,-2,nt,35*,-4,nt
O=C(NC1CCN(C(=O)c2cccs2)CC1)c1ccccc1,-12,0,1,2,0,1
CC(C)(C)C(=O)NC(=S)NNC(=O)c1sc2ccccc2c1Cl,-8,nt,23*,-5,nt,49*
Cc1cc(=O)oc2cc(OCCSCCN3CCCCC3)ccc12,8,1,0,5,6,1
O=C(Cc1cccs1)NNC(=S)NC(=O)c1ccccc1,-10,12,1,-3,-18,-1
COc1ccccc1N(Cc1ccccc1)S(=O)(=O)c1cccc(C(=O)Nc2ccc(C)cn2)c1,nt,2,nt,-2,50*,nt
CC[n+]1c(C)sc2cc(C)ccc21,-7,3,0,9.2*,-14,-2
NNC(=O)c1sccc1OCc1ccc(Cl)cc1Cl,20*,9,2,-2,13,7
CCc1nnc(NC(=O)CN2CCC(O)(c3ccccc3OC)CC2)s1,-3,11,1,-3,5,0
CCc1cccc(NC(=O)Nc2cccs2)c1,-6,14,1,-2,20,5
O=C(N/N=C/c1cccc(F)c1)c1c(O)c2ccccc2[nH]c1=O,-5,1,0,+,15,0
Cc1cccc(N2CCN(C(=O)C3CCN(c4ncnc5c4nc4n5CCCCC4)CC3)CC2C)c1 (stereo not given),0,13,nt,-1,49*,nt
COc1cc(-c2coc3c(C(=O)NCc4ccc(OC)c(OC)c4)cccc23)ccc1O,nt,12,nt,nt,66*,nt
CC(=O)CC(=O)NC(=NC1CCCCC1)Nc1nc(C)cc(C)n1,21*,0,1,-1,-23,0
CC(C)N1CCCC(C)(C(=O)Nc2nccc3ccccc23)C1 (stereo not given),nt,2,nt,nt,-11,nt
COc1ccc(CN2CCC[C@]3(N[C@H](c4ccc(C(F)(F)F)cc4)[C@@H]4C(=O)N(C)C(=O)[C@@H]43)C2=O)cc1,nt,-2,nt,nt,-18,nt
Cc1ccc(-n2nnnc2SCC(=O)c2c(N)n(C3CC3)c(=O)[nH]c2=O)cc1,nt,7,nt,17*,-2,nt
SMILES,GPR7 antag,TAAR1 ag,TRPML3 agonist,LANA-H2B inh,TAAR1 antag,zfTRPN1 agonist
COc1ccc(-n2c(CSc3ccc(Cl)cc3)n[nH]c2=S)cc1,nt,2,nt,nt,-13,nt
CSCCC(NS(=O)(=O)c1cccc(C(F)(F)F)c1)C(=O)Nc1ccccc1N1CCCC1 (stereo not given),nt,0,nt,2,18,nt
CCOC(=O)C1CCCN(c2cc(C)nc3cc(-c4ccc(F)cc4)nn23)C1 (stereo not given),-2,43*,-1,-4,28,0
O=C(CSc1ncnc2c1cnn2CCc1ccccc1)Nc1cccc(C(F)(F)F)c1,-10,15,0,3,60*,-1
CCCCc1c(-c2ccccc2OC)ncn1Cc1cccc(F)c1F,nt,3,nt,nt,14,nt
N#Cc1ccccc1NC(=O)CSc1nnc(-c2ccncc2)o1,-6,3,0,13*,-33,1
N#CC(=C=[N-])/C=C(\C(=O)c1ccccc1)[n+]1ccccc1,-3,7,0,21*,-2,1
Cc1ccc(NC(=O)c2ccc(Cl)c(N3C(=O)C=CC3=O)c2)cc1,2,66*,0,-2,56*,1
CCOC(=O)N1CCC2(CC1)CC(=O)c1cc(O)ccc1O2,18*,3,0,9,-11,2
CCOC(=O)c1nc(Nc2ccc(Nc3ccccc3)cc2)c2ccccc2n1,-3,11,0,nt,63*,1
C=CCNc1cccc2c1S(=O)(=O)N[C@@H](CC(C)C)CO2,nt,-1,nt,nt,-7,nt
COc1cccc(CNC(=O)COc2cc3c(c4oc(=O)cc(C)c24)CCC(C)(C)O3)c1,14,1,nt,-4,58*,nt
COC(=O)[C@]12C[C@H](CC(=O)NCc3cccc(C(F)(F)F)c3)C(=O)N(Cc3ccccc3)C1=C[C@H](C1CCCC1)O[C@@H]2C,nt,0,nt,nt,-17,nt
CC(=O)N(C)C[C@@H]1OCc2ccccc2-c2c(n(C)c3ccccc23)C(=O)N([C@@H](C)CO)C[C@@H]1C,nt,0,nt,nt,-13,nt
COc1ccc(CCN2C(=O)C(Oc3ccccc3C)C2c2ccc3c(c2)OCO3)cc1 (stereo not given),1,8,0,-1,56*,0
COc1ccc2sc(NC(C)=O)nc2c1,12,4,1,-1,6,0
COc1ccc(NC(=O)C2CCCCN2S(=O)(=O)c2ccccc2)cc1S(=O)(=O)N1CCOCC1 (stereo not given),nt,21,nt,nt,58*,nt
CC(C)CCC(O)(CCC(C)C)C(=O)NNc1ccccc1,4,3,0,-3,-20,-2
Cc1ccc(Cl)cc1N1CCN(S(C)(=O)=O)CC1,14,0,0,-1,0,-1
COc1cccc(CCNC(=O)CC2C(=O)NCCN2CC(C)(C)C)c1 (stereo not given),-8,17,1,17*,3,1
NC(Cc1ccc(Cl)cc1)c1csc(Nc2ccc(C(=O)c3ccccc3)cc2)n1 (stereo not given),nt,33,nt,nt,44,nt
CCOC(=O)C1CCCN(C(=S)Nc2ccc(OC)cc2)C1 (stereo not given),1,44*,0,-2,33,1
